FXIIa inh: human FXIIa protease inhibitors, primary screen, biochemical, 1536-well; Coagulation factor XII (Homo sapiens), P00748; purified FXIIa, Boc-QGR-AMC fluorogenic substrate, 2 h; inhibition, % at 5 µM; hit rate 0.3% among 220,000; AID 800, 2007; in the data active = inhibition above about 40%;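 note: 0% = enzyme with no compound and 100% = blank without enzyme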
FXIa inh: human FXIa protease inhibitors, primary screen, biochemical, 1536-well. purified FXIa, Boc-Glu-Ala-Arg-AMC fluorogenic substrate. inhibition, % at 5 µM. hit rate 0.14% among 220,000. AID 798, 2007;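 active = inhibition of at least 40%; inactive = inhibition below 40%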;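 note: fluorescence of freed AMC excited at 355 nm; 0% = enzyme without compound and 100% = no enzyme blank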
Target sequence (P03951 19-387 limits assumed): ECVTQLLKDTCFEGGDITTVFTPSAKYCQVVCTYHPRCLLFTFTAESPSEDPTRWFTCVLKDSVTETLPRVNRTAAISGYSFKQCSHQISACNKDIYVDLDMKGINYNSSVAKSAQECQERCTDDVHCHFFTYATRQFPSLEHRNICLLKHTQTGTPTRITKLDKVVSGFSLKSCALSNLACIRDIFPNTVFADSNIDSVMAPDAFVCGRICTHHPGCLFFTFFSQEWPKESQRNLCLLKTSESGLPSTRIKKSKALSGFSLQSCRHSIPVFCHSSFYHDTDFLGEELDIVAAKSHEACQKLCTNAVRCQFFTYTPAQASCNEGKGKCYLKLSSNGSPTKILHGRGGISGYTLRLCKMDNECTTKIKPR
Target sequence (P03951 388-625 limits assumed): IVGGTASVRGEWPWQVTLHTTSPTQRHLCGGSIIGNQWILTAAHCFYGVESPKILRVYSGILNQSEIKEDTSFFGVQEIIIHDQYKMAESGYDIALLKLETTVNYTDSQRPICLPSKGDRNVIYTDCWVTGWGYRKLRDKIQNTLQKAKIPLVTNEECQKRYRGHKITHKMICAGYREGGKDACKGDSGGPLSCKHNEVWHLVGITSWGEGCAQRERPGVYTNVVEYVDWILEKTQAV
Wee1 stabilizer: Wee1 degradation inhibitors, primary screen, cell-based, HeLa, Wee1K328M-luciferase, luminescence; Wee1-like protein kinase (Homo sapiens), P30291; HeLa Luc-Wee1K328M stability; 100% = proteasome inhibitor MG132 effect; reporter increase, % at 5 µM; hit rate 1.2% among 220,000; AID 1321, 2008;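 active = activation above the mean of all tested compounds plus 3 SD, set per screening run, cut at about 8.8% in these data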;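 note: cells exposed to compound for 20 h before luminescence read; 0% = DMSO alone and 100% = MG132 at 30 µM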
thrombin 1536: human alpha-thrombin inhibitors, primary screen, counter-screen for coagulation protease inhibitor project, biochemical, 1536-well, fluorogenic AMC substrate; Prothrombin (Homo sapiens), P00734; Boc-VPR-AMC fluorogenic substrate cleavage; inhibition, % at 5 µM; hit rate 0.26% among 220,000; AID 1046, 2008;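 active = inhibition at or above 40%; inactive = inhibition below 40%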;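 note: 0% = enzyme with no compound and 100% = wells without enzyme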
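Material: human alpha-thrombin protein; Also added: Boc-VPR-AMC substrate, 15 µM final; Timing: enzyme reaction carried out at room temperature; Signal: fluorescence, ex 355 nm, em 460 nm; Measure: % inhibition of thrombin; Controls: enzyme without compound as high, wells lacking enzyme as low.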
KLK5 inh: human KLK5 protease inhibitors, primary screen, biochemical, 1536-well. recombinant hK5, fluorogenic AMC substrate cleavage. hit rate 0.59% among 210,000. inhibition, % at 5 µM;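 active = inhibition of 40% or more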;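 note: 0% = enzyme controls without compound and 100% = no-enzyme blanks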
* = called active by the depositor; . = no result given. In the library only some 2.2% were active in any assay of this set; here they are far more common.

SMILES	FXIIa inh	FXIa inh	Wee1 stabilizer	thrombin 1536	KLK5 inh
O=C(CSc1ncccn1)n1c2c(c3ccccc31)CCCC2	24	1	-4	17	77*
CC12COC3(C(=O)Nc4ccc5ccccc5c4)CC1CCC32C (stereo not given)	.	-3	9.3*	-6	-2
CCOC(=O)c1c(C)nc(C(Cl)(Cl)Cl)nc1N	6	6	2	8	7
O=C(Cc1cccs1)Nc1nnc(CCc2ccccc2)s1	15	41*	0	54*	43*
COc1ccc(NC(=O)C(Cl)=C(Cl)Cl)cn1	26	32	0	-3	103*
COc1ccc(Nc2nc(OC)nc(N3CCOCC3)n2)cc1	4	-5	-1	-3	-1
O=C(O)CC(NC(=O)Cc1ccc([N+](=O)[O-])cc1)c1ccc2c(c1)OCO2 (stereo not given)	8	2	0	-1	12
COc1ccc(F)cc1C(=O)C1CCCN(C(=O)c2ocnc2C)C1 (stereo not given)	2	-4	-2	-6	1
COCCCNC(=O)/C=C1\Sc2ccccc2N(Cc2ccccc2F)C1=O	-7	-8	9.7*	-1	-26
Cc1ccc(NC(=O)Nc2ccc3c(c2)nc(C)n3C)cc1C	-4	-4	7	-10	.
Cc1ccc2c(c1)[nH]c1c(=O)n(CCC3=CCCCC3)cnc12	5	-3	0	64*	19
CCCNC(=O)Cn1nc(C(F)(F)F)cc1C	12	-1	-4	-1	2
COc1ccccc1C1=NOC(Cn2c(NCCOCCO)nc3c2c(=O)n(C)c(=O)n3C)C1 (stereo not given)	-1	-6	-2	-11	-6
O=C(c1ccc(S(=O)(=O)N2CCCCC2)cc1)c1nnc(-c2ccc(Cl)cc2)o1	2	34	0	15	46*
Cn1cc(Br)c(C(=O)Nc2sc3c(c2C#N)CCC3)n1	10	-7	10*	-3	-2
CCCc1nc2n[nH]c(N)c2c2c1CCC2	55*	35	2	3	-4
Fc1cccc(Cl)c1CNC(c1ccccc1)c1ccccc1	9	-4	9.1*	-1	-7
Cc1ccc(S(=O)(=O)N2CCN(CC(=O)N/N=C\c3ccc(O)c(O)c3)CC2)cc1	4	-3	0	-10	-4
O=C(NCCCCNC(=O)C(F)(F)F)C(F)(F)F	0	-2	2	0	-14
COC(=O)c1cc(=O)c2c(C)nc(C(Cl)(Cl)Cl)nc2[nH]1	9	0	10*	0	1
CCN(CC)c1ccc(NC(=O)COc2ccccc2C#N)cc1S(=O)(=O)Nc1ccc(OC)cc1	10	4	-2	-7	-8
N/C(=N\OC(=O)c1cc(Br)ccc1Cl)c1ccccn1	9	-2	3	-2	-2
O=[N+]([O-])c1cccc(-c2nc(-c3ccccc3)no2)c1	12	-1	0	1	3
CNC(=O)COC(=O)c1cc(-c2ccco2)nc2ccccc12	51*	32	1	16	28
COc1ccc(S(=O)(=O)n2nc(-c3ccc(Cl)cc3)cc2N)cc1OC	7	-4	0	4	48*
SMILES	FXIIa inh	FXIa inh	Wee1 stabilizer	thrombin 1536	KLK5 inh
CCCC(=O)n1nc(-c2cccnc2)nc1NCc1ccccc1	10	-2	-1	100*	2
O=c1[nH]nc(Cc2ccc(Cl)cc2)c2ccccc12	5	0	1	21	54*
CCc1cc2cc(C(=O)Nc3ccc(F)cc3)sc2s1	13	4	0	1	-1
CCC(=O)O[C@]1(C(=O)CCl)[C@@H](C)C[C@H]2[C@@H]3CCC4=CC(=O)C=C[C@]4(C)[C@@]3(F)[C@@H](O)C[C@@]21C	8	1	9.3*	.	-7
CCOC(=O)c1c(NC(=O)CSc2nc3ccccc3s2)sc(C(C)=O)c1C	17	9	-2	5	47*
COc1ccccc1C(=O)n1nc(-c2ccccc2)nc1NCc1ccco1	13	5	2	85*	-5
O=C(NCC1CCCO1)/C(=C/c1cn(-c2ccccc2)nc1-c1cccnc1)NC(=O)c1ccccc1 (stereo not given)	2	0	-1	-1	2
CC(=O)OC[C@H]1O[C@H](CCO/N=C(\C)CCN2CCCc3nc(C)c(C)cc32)C=C[C@@H]1OC(C)=O	15	6	9.6*	2	-10
Cc1ccnc(NS(=O)(=O)c2cccc([N+](=O)[O-])c2)c1	13	2	-1	0	7
CCC(=O)n1nc(-c2cccnc2)nc1NCc1ccc(F)cc1	12	3	-3	.	4
COc1cc(/C=N/n2c(-c3cc(C)[nH]n3)n[nH]c2=S)cc(OC)c1OC	-1	-8	-1	-9	58*
O=S(=O)(c1ccc2c(c1)OCO2)N1CCN(c2nnnn2-c2ccccc2)CC1	10	-1	-1	0	2
COc1cccc(C(=O)SC2=NCCS2)c1	22	21	-1	14	60*
O=C(Nc1nnc(-c2cccs2)o1)c1cc(-c2ccccc2)nc2ccccc12	15	6	9.5*	3	-72
Cc1ccc(C(=O)/C=C/NCc2ccc(F)cc2)cc1	8	7	7	0	-20
CCn1c(SCC(=O)N2CCOCC2)nc(O)cc1=O	18	7	1	2	-5
Cc1cn2c(nc1=O)OC1CC2OC1CO (stereo not given)	14	1	2	4	1
COc1ccccc1N(CC(=O)NC1CCCCC1)S(=O)(=O)c1cccs1	10	3	9.9*	4	9
COc1ccccc1CNC(=O)C1=CCN(S(=O)(=O)c2ccc(C)cc2)CC1	12	2	0	1	4
COc1ccc(CNC(=O)CCSCc2ccccc2C)cc1	1	-9	3	-4	-18
COc1ccc(/C=C2\N=C(SC)N(c3ccccc3OC)C2=O)cc1	13	2	-3	-2	1
Nc1nnc(CSCc2ccc(Cl)cc2)s1	14	6	3	0	-10
CCC(C)(C)n1nnnc1C(c1cc2cc3c(cc2[nH]c1=O)OCO3)N1CCCCC1 (stereo not given)	17	-15	-2	0	2
COCCNc1nc2nonc2nc1N(C)Cc1cccc2cnccc12	13	1	3	-3	6
Cc1ccc(C(C)(C)C)cc1S(=O)(=O)Nc1cccc(S(=O)(=O)NC2=NCCC2)c1	4	-5	0	-3	-6
CCOCC(O)CNc1ccccc1 (stereo not given)	10	7	-1	1	-1

Screening results (PubChem BioAssay)
